# Columns and labels:
# [1] = tested on: rod CNG channels; conditions: ref Molokanova et al. 1999a; cited from earlier work
# [2] = biological target: T1, α-subunit of the bovine retinal rod CNG channel (RETα) (Bos taurus, UniProt Q00194); type: biochemical; conditions: 10 μM Ni^2+; subsaturating cGMP (25 μM); steady state
# T1 sequence (Q00194 1-690): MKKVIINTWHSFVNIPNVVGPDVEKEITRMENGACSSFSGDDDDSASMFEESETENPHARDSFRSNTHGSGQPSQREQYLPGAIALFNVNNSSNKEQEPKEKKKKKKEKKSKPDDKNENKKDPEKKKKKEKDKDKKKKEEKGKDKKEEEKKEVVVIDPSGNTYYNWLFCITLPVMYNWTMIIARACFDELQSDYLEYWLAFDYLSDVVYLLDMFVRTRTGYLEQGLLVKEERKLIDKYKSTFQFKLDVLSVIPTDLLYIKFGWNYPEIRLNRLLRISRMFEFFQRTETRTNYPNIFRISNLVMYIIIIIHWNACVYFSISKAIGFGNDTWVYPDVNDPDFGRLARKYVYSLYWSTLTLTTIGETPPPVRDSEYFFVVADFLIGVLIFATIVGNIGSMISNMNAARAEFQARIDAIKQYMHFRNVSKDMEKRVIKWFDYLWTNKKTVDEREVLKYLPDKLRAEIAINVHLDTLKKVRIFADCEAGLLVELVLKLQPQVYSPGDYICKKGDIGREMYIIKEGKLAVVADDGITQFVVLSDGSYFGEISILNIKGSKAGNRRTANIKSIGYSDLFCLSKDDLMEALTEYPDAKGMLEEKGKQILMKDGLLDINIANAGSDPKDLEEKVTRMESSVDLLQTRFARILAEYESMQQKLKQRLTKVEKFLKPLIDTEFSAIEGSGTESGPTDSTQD
# How it was run: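 RETα was expressed in oocytes from 50 nl of 50 ng/μl RNA. Inside-out patches were held at −75 mV in symmetrical NaCl/EGTA/EDTA/HEPES, pH 7.5, with solution exchange within 50 ms. Current was normalized to Imax: residual current after 1 min preexposure then 2 mM cGMP, or steady-state current with compound added during 2 mM cGMP. Ki and Hill coefficient came from a modified Hill fit; τa from single-exponential fits; mean ± SEM.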
SMILES,effect on genistein's action on CNG channels [1],effect of Ni^2+ on genistein inhibition [2]
Nc1ncnc2c1ncn2[C@@H]1O[C@H](COP(=O)(O)OP(=O)(O)NP(=O)(O)O)[C@@H](O)[C@H]1O [AMP-PNP],competitive inhibitor of genistein's action on CNG channels,
[Ni+2] [Ni^2+],,only reduces genistein inhibition
O=CN/C=C/c1cc(O)ccc1O [erbstatin],noncompetitively prevents genistein's effect on the channels,

# — publication PMC2225614 (The Journal of General Physiology, 2001)
